Source: PubChem (Johns Hopkins Ion Channel Center)
KCNQ1 block – blocks the human KCNQ1 potassium channel; P51787; CHO-K1 KCNQ1, FluxOR thallium flux fluorescence; active compounds read high; B-score at 10 µM; actives 1.3% (n = 310,000); AID 2642;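 active means compounds whose thallium flux B-score, printed positive for inhibition, exceeds three library SD while starting fluorescence stays within three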;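 further: channel opened by potassium depolarization with thallium stimulus after 20 min compound exposure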
KCNQ1 act – potentiates or activates the human KCNQ1 potassium channel; CHO-K1 KCNQ1, thallium flux FluxOR fluorescence; active compounds read high; B-score at 10 µM; actives 0.35% (n = 310,000); AID 2648;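 active means fluorescence ratio B-score, a plate-corrected score, at least three library SD, with initial intensity B-score within 5 SD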
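Assay system: stable KCNQ1 CHO-K1 line; medium: assay buffer, equal DMSO in all wells; timing: 90 min dye loading and 20 min compound exposure, both at room temperature; technique: kinetic FluxOR thallium fluorescence, 10-s 1-Hz baseline, 110-s post-stimulus read; read-out basis: B score of baseline-normalized fluorescence ratio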
Kir21 inh – Kir2.1 (mouse) channel inhibition; HEK293-Kir2.1, FluxOR thallium flux fluorescence; active compounds read low; B-score at 10 µM; actives 0.85% (n = 310,000); AID 1672;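 active means fluorescence ratio B-score at or below minus 3 SD of library scores, with starting-brightness B-score within 2 SD, cut at about -4.2 in these data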;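 further: channel flux triggered by added potassium and thallium sulfate stimulus; B-score of peak minus minimum fluorescence over baseline after thallium stimulus; more negative B-score means stronger Kir2.1 block with less thallium influx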
KCNK9 inh-1 – blocks the human KCNK9 two-pore domain potassium channel; actives 1.2% (n = 310,000); HEK293 KCNK9, FluxOR thallium flux fluorescence; active compounds read low; AID 488922; Q9NPC2; B-score at 10 µM;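 active means ratio B-score over 3 SD below the library mean, with starting fluorescence within 5 SD of its mean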;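 further: negative B-score means less thallium flux so channel inhibition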
Target sequence (Q9NPC2 whole entry, looked up, the tested form may be a part): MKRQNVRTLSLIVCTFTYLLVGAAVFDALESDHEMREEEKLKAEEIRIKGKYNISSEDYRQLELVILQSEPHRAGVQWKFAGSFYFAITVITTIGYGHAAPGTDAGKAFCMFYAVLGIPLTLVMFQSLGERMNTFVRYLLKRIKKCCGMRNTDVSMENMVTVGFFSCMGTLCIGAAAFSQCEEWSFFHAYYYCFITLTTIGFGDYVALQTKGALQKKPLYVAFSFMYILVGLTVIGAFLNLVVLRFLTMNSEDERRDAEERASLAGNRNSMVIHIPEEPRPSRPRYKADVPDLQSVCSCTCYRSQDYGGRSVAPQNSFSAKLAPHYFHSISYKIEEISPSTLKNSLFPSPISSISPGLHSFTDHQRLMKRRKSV
KCNK3 block – human KCNK3 channel inhibition, primary screen; B-score at 10 µM; actives 0.84% (n = 340,000); CHO-KCNK3 thallium flux, FluxOR fluorescence; active compounds read low;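 active means B-score under library mean minus 4 SD, starting fluorescence ratio at most library mean plus 5 SD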;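 further: more negative B-score means stronger inhibition of thallium flux through KCNK3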
hERG protect – hERG (human) protection from proarrhythmic block; Q12809; activation (rescue from dofetilide block), less the hit threshold, % at 10 µM; actives 0.51% (n = 310,000); CHO-hERG, FluxOR thallium flux, dofetilide IC70 present;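 active means activation above the mean of controls blocked by dofetilide plus 5 SD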;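 further: thallium influx through hERG after potassium depolarization seen as dye fluorescence rise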
hERG ctr – counter-screen for Kir2.1 inhibitors: effect on human hERG | shares compounds with Kir21 inh | hERG-expressing cells, thallium flux | inhibition, % at 10 µM | actives 20% (n = 320);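 further: host cells are CHO cells stably expressing hERG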
KCNK9 inh-2 – selectivity of Kir2.1 inhibitors: effect on human KCNK9; shares compounds with Kir21 inh; KCNK9-expressing cells, ion flux inhibition; inhibition, % at 10 µM; actives 5% (n = 320)
Kir21 ephys inh – mouse Kir2.1 inward rectifier channel inhibition. shares compounds with Kir21 inh. Kir2.1 cells, automated patch-clamp current inhibition. inhibition, % at 25 µM. actives 71% (n = 320)
* hit, by the source's call; i = inactive; / = no result given. Shown are actives, neighbours in structure and some others; about 3.7% of the full set was active somewhere. Unless noted, how the calls were made is not given here.

SMILES | KCNQ1 block | KCNQ1 act | Kir21 inh | KCNK9 inh-1 | KCNK3 block | hERG protect | hERG ctr | KCNK9 inh-2 | Kir21 ephys inh
OC(CNCCC1C=Nc2ccccc21)Cn1c2ccc(Cl)cc2c2cc(Cl)ccc21 (stereo not drawn) | i | i | 0.83 | i | i | -18 | / | / | /
CCn1cc(C(=O)NCCc2ccccc2)c(=O)c2cc(S(=O)(=O)N(C)C)ccc21 | i | i | 3.5 | i | i | -6 | i | i | i
CN1CCc2c(n(CC(O)CNCc3ccccc3)c3ccccc23)C1=O (stereo not drawn) | i | i | -6* | i | i | -8 | i | 31%* | i
CC(=O)c1cccc(NC(=O)C2C(c3ccccc3)C2(Cl)Cl)c1 (stereo not drawn) | i | i | -0.37 | i | i | -10 | / | / | /
CCCn1nc(C(=O)NNC(=O)c2ccc(C)c(C)c2)c2ccccc2c1=O | / | / | / | / | i | / | / | / | /
CC(NS(=O)(=O)c1ccc(Br)cc1)c1ccccc1 (stereo not drawn) | i | i | -6* | i | i | -8 | i | i | 54%*
CCOc1ccc(C(=O)N/N=C/c2c(C)[nH]c(=O)[nH]c2=O)cc1 | i | i | 1.4 | i | / | -17 | / | / | /
COc1ccc(Cl)c(N2CCN(CCCNC(=O)Nc3ccc(C)cc3)CC2)c1 | i | i | -6.3* | i | i | -19 | 70%* | i | 4.8%*
CCOc1nc(C)cc(C)c1S(=O)(=O)c1ccc(Cl)cc1 | i | i | -6.4* | i | i | -14 | i | i | i
CCn1c(CNc2ccc(Cl)cc2)nnc1SCc1ccccc1 | i | i | -6.2* | i | i | -6 | i | i | i
CC(C)(Oc1ccc(Cl)cc1)C(=O)OCC(=O)NCCc1ccccc1 | i | i | -6.4* | i | i | -14 | i | i | 39%*
CCOC(=O)C(=NCCCN(C)C)NNc1ccc(Br)cc1 | i | i | -0.01 | i | i | -6 | / | / | /
OC(CNCc1ccco1)Cn1c2ccccc2c2ccccc21 (stereo not drawn) | i | i | -11* | i | i | -12 | 61%* | i | 25%*
Cn1c(=O)c(NC2CCCCC2)c2c3c(cccc31)C(=O)c1ccccc1-2 | / | / | / | / | i | / | / | / | /
COc1cccc(CNc2ccc3[nH]c(=O)[nH]c3c2)c1OCc1ccccc1F | i | i | -7.4* | i | i | -15 | i | i | 2.2%*
O=C(COC(=O)Cc1n[nH]c(=O)c2ccccc12)Nc1cccc(C(F)(F)F)c1 | i | i | -1.4 | i | i | 0 | / | / | /
CCCN(CC(=O)Nc1ccccc1C)C(=O)C1CCN(S(=O)(=O)c2cccc(C(F)(F)F)c2)CC1 | i | i | -0.01 | i | i | -15 | / | / | /
CC1CN(C(=O)CCC(=O)NCCCN2CCN(Cc3ccccc3)CC2)c2cc(Cl)ccc2O1 (stereo not drawn) | i | i | -6.3* | i | i | -10 | 64%* | i | 9.3%*
COc1ccc(S(=O)(=O)Nc2cc(C)cc(C)n2)c2ccccc12 | i | i | -0.41 | i | i | -5 | / | / | /
COc1ccccc1CNCc1ccc(OC)c2ccccc12 | i | i | -8.1* | i | i | -6 | i | i | 42%*
O=C(O)c1sc2cc(C(F)(F)F)cnc2c1-c1ccccn1 | i | i | -0.26 | i | i | -7 | / | / | /
O=C(COC(=O)c1cccc(S(=O)(=O)N2CCc3ccccc3C2)c1)NCc1ccco1 | i | i | 0.31 | i | i | -7 | / | / | /
COc1ccc2[nH]c3c(c2c1)CCN1C(=O)C(CC(=O)NCC24CC5CC(CC(C5)C2)C4)C[C@H](C(=O)N(C(C)C)C(C)C)[C@@]31C (stereo partly drawn) | / | / | / | / | i | / | / | / | /
